This note sets out measurements from ChEMBL document CHEMBL1157620, “1-(Aryl)-6-[alkoxyalkyl]-3-azabicyclo[3.1.0]hexanes and 6-(aryl)-6-[alkoxyalkyl]-3-azabicyclo[3.1.0]hexanes: a new series of potent and selective triple reuptake inhibitors” (J Med Chem, 2010).

For test [1], the target named is Sodium-dependent serotonin transporter (Homo sapiens, UniProt P31645). Nature of the test: Displacement of [3H]citalopram from human recombinant SERT expressed in BacMam virus-transduced cells by scintillation proximity assay. In kind it is cell-based. The procedure, abridged: (§1)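 BacMam-transduced membranes in SPA format. SERT: 1 mg/mL beads, 6 μg/mL membranes, 3 nM [3H]citalopram. NET: 2 mg/mL beads, 40 μg/mL membranes, 10 nM [3H]nisoxetine. Incubated overnight at room temperature; pKi from pIC50 by Cheng-Prusoff.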
Sodium-dependent serotonin transporter, sequence (P31645 whole entry): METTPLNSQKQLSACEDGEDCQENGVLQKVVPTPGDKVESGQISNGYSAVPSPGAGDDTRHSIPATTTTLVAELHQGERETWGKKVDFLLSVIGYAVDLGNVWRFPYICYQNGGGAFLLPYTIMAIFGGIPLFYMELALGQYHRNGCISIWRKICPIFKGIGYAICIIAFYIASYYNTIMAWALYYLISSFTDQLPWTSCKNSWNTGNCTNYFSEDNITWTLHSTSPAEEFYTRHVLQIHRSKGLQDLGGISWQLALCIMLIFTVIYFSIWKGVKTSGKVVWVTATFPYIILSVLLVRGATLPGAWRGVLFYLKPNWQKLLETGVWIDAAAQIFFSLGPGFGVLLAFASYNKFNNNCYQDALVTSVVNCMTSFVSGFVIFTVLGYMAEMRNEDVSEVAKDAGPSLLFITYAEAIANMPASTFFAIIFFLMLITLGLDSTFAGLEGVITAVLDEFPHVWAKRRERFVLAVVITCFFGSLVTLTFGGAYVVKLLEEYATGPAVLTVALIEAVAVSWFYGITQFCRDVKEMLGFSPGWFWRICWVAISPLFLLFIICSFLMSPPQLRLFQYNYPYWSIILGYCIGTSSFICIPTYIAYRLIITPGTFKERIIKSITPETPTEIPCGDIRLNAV

Test [2] addresses Sodium-dependent noradrenaline transporter (Homo sapiens, UniProt P23975). As to the kind of experiment: Displacement of [3H]nisoxetine from human recombinant NET expressed in BacMam virus-transduced cells by scintillation proximity assay. In kind it is cell-based. In short, it runs like this: as §1
For orientation: In a radioligand displacement assay an active substance lowers the binding of a labelled ligand.

Test [3] deals with Sodium-dependent dopamine transporter (Homo sapiens, UniProt Q01959). Nature of the test: Displacement of [3H]WIN-35428 from human recombinant DAT expressed in BacMam virus-transduced cells by scintillation proximity assay. Format: cell-based.
Sodium-dependent dopamine transporter, sequence (Q01959 whole entry): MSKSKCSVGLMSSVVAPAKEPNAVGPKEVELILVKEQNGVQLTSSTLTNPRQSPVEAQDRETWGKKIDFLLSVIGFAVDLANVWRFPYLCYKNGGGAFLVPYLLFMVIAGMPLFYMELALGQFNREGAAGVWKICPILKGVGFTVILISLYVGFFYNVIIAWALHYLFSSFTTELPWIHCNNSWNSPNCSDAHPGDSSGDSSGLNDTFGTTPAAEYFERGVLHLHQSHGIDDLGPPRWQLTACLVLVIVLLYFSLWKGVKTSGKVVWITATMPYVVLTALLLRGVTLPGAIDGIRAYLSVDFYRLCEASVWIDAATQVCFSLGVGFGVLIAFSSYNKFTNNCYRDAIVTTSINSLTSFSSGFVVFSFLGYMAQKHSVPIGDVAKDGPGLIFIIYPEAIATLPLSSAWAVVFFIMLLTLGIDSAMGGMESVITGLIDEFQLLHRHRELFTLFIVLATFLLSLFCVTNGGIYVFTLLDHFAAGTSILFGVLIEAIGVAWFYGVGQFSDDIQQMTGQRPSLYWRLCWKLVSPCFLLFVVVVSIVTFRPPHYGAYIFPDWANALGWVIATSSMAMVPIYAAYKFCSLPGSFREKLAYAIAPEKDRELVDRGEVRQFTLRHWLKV
Test [4] concerns the target Cytochrome P450 2D6 (Homo sapiens, UniProt P10635). As to the kind of experiment: Inhibition of human […] by fluorescence assay. In kind it is ADME. In short, it runs like this:
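Recombinant human P450 bactosomes (0.1 mg/mL) in 50 mM phosphate, pH 7.4. Test compound at 0.1-10 μM, preincubated 10 min at 37 °C with fluorogenic substrate: ethoxyresorufin 0.5 μM (1A2), FCA 50 μM (2C9), BMC 10 μM (2C19), MMC 10 μM (2D6).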

Sodium-dependent noradrenaline transporter, sequence (P23975 whole entry): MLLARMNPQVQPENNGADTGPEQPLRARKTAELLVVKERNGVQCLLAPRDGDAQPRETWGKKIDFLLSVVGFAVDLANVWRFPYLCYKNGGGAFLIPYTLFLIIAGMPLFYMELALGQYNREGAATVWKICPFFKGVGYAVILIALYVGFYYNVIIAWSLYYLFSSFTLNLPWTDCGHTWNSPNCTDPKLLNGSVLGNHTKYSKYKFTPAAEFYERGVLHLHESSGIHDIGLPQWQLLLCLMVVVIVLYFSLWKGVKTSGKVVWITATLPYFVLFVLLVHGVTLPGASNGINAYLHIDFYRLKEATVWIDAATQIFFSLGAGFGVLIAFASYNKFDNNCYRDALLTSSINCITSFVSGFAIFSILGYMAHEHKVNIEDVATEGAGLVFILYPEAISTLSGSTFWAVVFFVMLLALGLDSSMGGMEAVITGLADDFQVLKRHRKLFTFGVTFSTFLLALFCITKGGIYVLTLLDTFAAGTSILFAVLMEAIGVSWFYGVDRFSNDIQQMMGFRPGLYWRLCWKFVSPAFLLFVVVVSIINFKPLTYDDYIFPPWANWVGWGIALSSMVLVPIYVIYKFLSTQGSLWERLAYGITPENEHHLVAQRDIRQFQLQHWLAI
Cytochrome P450 2D6, sequence (P10635 whole entry): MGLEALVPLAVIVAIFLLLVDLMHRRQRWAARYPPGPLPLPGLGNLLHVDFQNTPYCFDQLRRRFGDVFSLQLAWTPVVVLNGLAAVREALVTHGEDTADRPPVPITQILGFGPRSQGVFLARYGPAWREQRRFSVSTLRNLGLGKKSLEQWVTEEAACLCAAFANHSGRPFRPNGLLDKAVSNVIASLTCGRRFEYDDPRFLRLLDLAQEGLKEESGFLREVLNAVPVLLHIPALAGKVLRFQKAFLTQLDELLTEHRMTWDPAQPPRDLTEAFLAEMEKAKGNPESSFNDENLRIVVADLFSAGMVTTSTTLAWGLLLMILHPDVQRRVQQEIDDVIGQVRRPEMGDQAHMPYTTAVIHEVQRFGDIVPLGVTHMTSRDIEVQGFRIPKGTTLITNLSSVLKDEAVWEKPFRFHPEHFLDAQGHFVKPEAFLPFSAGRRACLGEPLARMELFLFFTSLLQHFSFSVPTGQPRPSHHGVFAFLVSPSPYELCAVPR

As to `CC(C)OC[C@H]1[C@@H]2CNC[C@@]21c1ccc(Cl)c(Cl)c1` (relative stereo), the inhibition constant Ki in test [1] is 39.8 nM; in test [2] it was 200 nM; in test [3], 251 nM.

With `COC[C@@H]1[C@H]2CNC[C@]21c1ccc(Cl)c(Cl)c1` (stereo in doubt), the inhibition constant (Ki) in test [1] was 25.7 nM; in test [2], 224 nM; in test [3], 513 nM.

For `Clc1ccc([C@]23CNC[C@H]2[C@@H]3COC2CCCCC2)cc1Cl` (racemic), the results for the Ki in test [1], in test [2] and in test [3] were 1 nM, 2 nM and 20 nM, respectively.

Regarding `Clc1ccc([C@]23CNC[C@H]2[C@H]3COCC2CC2)cc1Cl` (racemic), the Ki was 31.6 nM in test [1], 126 nM in test [2] and 501 nM in test [3].

Regarding `Cc1csc(C[C@@H]2[C@H]3CNC[C@]32c2ccc(Cl)c(Cl)c2)n1` (stereo in doubt), the Ki was 15.8 nM in test [1], 79.4 nM in test [2] and 50.1 nM in test [3].

For `CCC(C)OCC[C@]1(c2ccc(Cl)c(Cl)c2)[C@@H]2CNC[C@@H]21` (mixture of isomers), the inhibitory constant (Ki) in test [1] was 0.316 nM; in test [2] it was 3.98 nM; in test [3] it was 5.01 nM.

Consider `COC[C@@H]1[C@@H]2CNC[C@]12c1ccc(Cl)c(Cl)c1` (racemic), for which the inhibition constant (Ki) is 72.4 nM in test [1], 1290 nM in test [2] and 661 nM in test [3].

As for `CC(C)OC[C@H]1[C@@H]2CNC[C@@]21c1ccc(Cl)c(Cl)c1` (stereo in doubt), the Ki was 0.2 nM in test [1], 0.398 nM in test [2] and 7.94 nM in test [3].

`COC[C@H]1[C@@H]2CNC[C@@]21c1ccc(Cl)c(Cl)c1` (stereo in doubt): the figures for the inhibition constant Ki in test [1], in test [2] and in test [3] were 1.51 nM, 3.16 nM and 110 nM, respectively.

For `CC(C)OCC[C@]1(c2ccc(Cl)c(Cl)c2)[C@@H]2CNC[C@@H]21`, the Ki in test [1] was 0.316 nM; in test [2], 1.58 nM; in test [3] it was 6.31 nM.

`Clc1ccc([C@]23CNC[C@H]2[C@@H]3COCC2CC2)cc1Cl` (relative stereo): the Ki was 5.01 nM in test [1], 15.8 nM in test [2] and 200 nM in test [3].

For `CCOCC[C@H]1[C@@H]2CNC[C@]12c1ccc(Cl)c(Cl)c1` (racemic), the inhibition constant (Ki) in test [1] is 0.794 nM; in test [2] it was 3.98 nM; in test [3], 79.4 nM.

`Clc1ccc([C@@]23CNC[C@@H]2[C@H]3COC2CCCC2)cc1Cl` (stereo in doubt): the Ki in test [1] is 7.94 nM; in test [2] it was 12.6 nM; in test [3], 100 nM.

In the case of `Clc1ccc([C@]23CNC[C@H]2[C@@H]3COC2CCC2)cc1Cl` (relative stereo), the results for the inhibition constant (Ki) in test [1], in test [2] and in test [3] were 0.316 nM, 0.501 nM and 3.98 nM, respectively.

For `CSC[C@H]1[C@@H]2CNC[C@@]21c1ccc(Cl)c(Cl)c1` (stereo in doubt), the Ki in test [1] is 0.794 nM; in test [2], 5.01 nM; in test [3], 79.4 nM.

On to `CSC[C@H]1[C@@H]2CNC[C@@]21c1ccc(Cl)c(Cl)c1` (relative stereo), for which the Ki in test [1] was 0.398 nM; in test [2], 1.58 nM; in test [3], 39.8 nM.

Regarding `Clc1ccc([C@@]2(CCOC3CCC3)[C@@H]3CNC[C@@H]32)cc1Cl`, the inhibition constant (Ki) was 0.2 nM in test [1], 3.98 nM in test [2] and 6.31 nM in test [3].

For `CN(C)C[C@H]1[C@@H]2CNC[C@@]21c1ccc(Cl)c(Cl)c1` (racemic), the Ki in test [1] was 3.98 nM; in test [2], 31.6 nM; in test [3] it was 631 nM.

As to `OC[C@@H]1[C@@H]2CNC[C@]12c1ccc(Cl)c(Cl)c1` (racemic), the figures for the Ki in test [1], in test [2] and in test [3] were 51.3 nM, 182 nM and 479 nM, respectively.

As for `CCCOC[C@@H]1[C@H]2CNC[C@]21c1ccc(Cl)c(Cl)c1` (stereo in doubt), the Ki in test [1] is 0.251 nM; in test [2], 0.631 nM; in test [3], 12.6 nM.

On to `Clc1ccc([C@@]23CNC[C@@H]2[C@H]3COC2CCC2)cc1Cl` (stereo in doubt), for which the Ki in test [1] was 25.1 nM; in test [2] it was 158 nM; in test [3], 251 nM.

On to `COCC[C@H]1[C@]2(C)CNC[C@]12c1ccc(Cl)c(Cl)c1` (racemic), for which the Ki was 0.794 nM in test [1], 3.16 nM in test [2] and 63.1 nM in test [3].

With `Clc1ccc([C@]23CNC[C@H]2[C@@H]3COC2CCCC2)cc1Cl` (relative stereo), the inhibitory constant (Ki) in test [1] was 0.251 nM; in test [2], 0.158 nM; in test [3], 2.51 nM.

As for `OCC[C@H]1[C@@H]2CNC[C@]12c1ccc(Cl)c(Cl)c1` (racemic), the inhibition constant Ki was 2.51 nM in test [1], 7.94 nM in test [2] and 79.4 nM in test [3].

As to `OC[C@H]1[C@@H]2CNC[C@]12c1ccc(Cl)c(Cl)c1` (racemic), the results for the inhibition constant Ki in test [1], in test [2] and in test [3] were 15.5 nM, 28.8 nM and 457 nM, respectively.

As to `CSC[C@@H]1[C@H]2CNC[C@]21c1ccc(Cl)c(Cl)c1` (stereo in doubt), the values for the Ki in test [1], in test [2] and in test [3] were 25.1 nM, 316 nM and 63.1 nM, respectively.

For `Clc1ccc([C@]23CNC[C@H]2[C@@H]3COC2CCC2)cc1Cl` (stereo in doubt), the Ki in test [1] was 0.631 nM; in test [2] it was 1.26 nM; in test [3], 12.6 nM.

`Fc1ccc(OC[C@H]2[C@@H]3CNC[C@@]32c2ccc(Cl)c(Cl)c2)cc1` (racemic): the inhibition constant Ki in test [1] was 1.26 nM; in test [2], 39.8 nM; in test [3] it was 79.4 nM.

For `CCCOC[C@H]1[C@@H]2CNC[C@@]21c1ccc(Cl)c(Cl)c1` (stereo in doubt), the Ki is 0.501 nM in test [1], 0.501 nM in test [2] and 20 nM in test [3].

`Clc1ccc([C@]23CNC[C@H]2[C@@H]3COCC2CC2)cc1Cl` (stereo in doubt): the Ki in test [1] was 0.955 nM; in test [2] it was 1.95 nM; in test [3], 25.1 nM.

Consider `CCC[C@H]1[C@@H]2CNC[C@]12c1ccc(Cl)c(Cl)c1` (racemic), for which the inhibition constant Ki was 1 nM in test [1], 2 nM in test [2] and 25.1 nM in test [3].

Consider `CCC(C)OC[C@]1(c2ccc(Cl)c(Cl)c2)[C@@H]2CNC[C@@H]21` (mixture of isomers), for which the Ki is 0.251 nM in test [1], 2 nM in test [2] and 7.94 nM in test [3].

As to `COCC[C@H]1[C@@]2(c3ccc(Cl)c(Cl)c3)CNC[C@]12C` (relative stereo), the Ki in test [1] was 31.6 nM; in test [2] it was 1000 nM; in test [3], 126 nM.

As for `CCCOC[C@H]1[C@@H]2CNC[C@@]21c1ccc(Cl)c(Cl)c1` (relative stereo), the Ki in test [1] is 9.55 nM; in test [2], 31.6 nM; in test [3], 251 nM.

Regarding `COCC[C@]1(c2ccc(Cl)c(Cl)c2)[C@@H]2CNC[C@@H]21`, the inhibitory constant (Ki) in test [1] is 0.316 nM; in test [2], 7.94 nM; in test [3] it was 10 nM.

On to `COC[C@H]1[C@@H]2CNC[C@@]21c1ccc2ccccc2c1` (relative stereo), for which the Ki in test [1] was 12.6 nM; in test [2] it was 316 nM; in test [3], 398 nM.

Consider `CCOCC[C@]1(c2ccc(Cl)c(Cl)c2)[C@@H]2CNC[C@@H]21`, for which the 50% inhibitory concentration (IC50) in test [4] was less than 100 nM. The results for the Ki in test [1], in test [2] and in test [3] were 0.501 nM, 7.94 nM and 15.8 nM, respectively.

In the case of `Cc1cnc([C@H]2[C@@H]3CNC[C@@]32c2ccc(Cl)c(Cl)c2)o1` (racemic), the figures for the Ki in test [1], in test [2] and in test [3] were 15.8 nM, 20 nM and 126 nM, respectively.

As to `CCOC[C@H]1[C@@H]2CN(C)C[C@]12c1ccc(Cl)c(Cl)c1` (relative stereo), the values for the Ki in test [1], in test [2] and in test [3] were 1.26 nM, 15.8 nM and 39.8 nM, respectively.

`COC[C@H]1[C@@H]2CNC[C@@]21c1ccc2ccccc2c1` (stereo in doubt): the Ki in test [1] was 0.158 nM; in test [2], 1 nM; in test [3] it was 50.1 nM.

In the case of `Clc1ccc([C@]23CNC[C@H]2[C@@H]3COC2CCCC2)cc1Cl` (stereo in doubt), the Ki in test [1] is 0.501 nM; in test [2] it was 0.794 nM; in test [3], 6.31 nM.

Turning to `Cc1csc(C[C@H]2[C@@H]3CNC[C@@]32c2ccc(Cl)c(Cl)c2)n1` (stereo in doubt), the values for the inhibitory constant (Ki) in test [1] and in test [2] were 0.2 nM and 0.316 nM, respectively. In test [3], the negative logarithm of the Ki (pKi) stood at 7.7.

`FC(F)(F)COC[C@]1(c2ccc(Cl)c(Cl)c2)[C@@H]2CNC[C@@H]21` came in with an IC50 in test [4] of 300 nM. Also, the Ki in test [1] is 1 nM; in test [2], 25.1 nM; in test [3], 25.1 nM.

What is called Ki is the equilibrium dissociation constant of an inhibitor or competing ligand from its target. Usually IC50 stands for the point on the concentration scale where inhibition reaches its midpoint. High values mean a need for much substance, low ones inhibition by little substance. One may read the pKi as the negative decadic logarithm of the Ki, by convention in mol/L.
